The source made the active and inactive calls. The calls are words filed in the database; no cut-off is given here.
Columns and labels:
Homo sapiens = organism: Homo sapiens; assay: Selectivity ratio of EC50 for human CB1 receptor to EC50 for human CB2 receptor
Method in brief: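 Inhibition is normalised to 200 nM CP-55940. EC50 from a four-parameter logistic fit. Each compound tested in triplicate, at least three times.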

Cannabinoid receptor 2 [1] = biological target: T1, Cannabinoid receptor 2 (Homo sapiens, UniProt P34972); assay: Agonist activity at human CB2 receptor expressed in CHO cells assessed as inhibition of forskolin-induced cAMP release relative to CP-55940; assay type: functional, cell-based
Method in brief: (§1)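 CHO cells stably expressing human CB2, 5000 cells/well, incubated overnight at 37 °C. Compounds added in stimulation buffer with 1 mM IBMX, 0.25% BSA and forskolin, 30 min at 37 °C. cAMP read after lysis with a commercial kit. 100% is set by forskolin-stimulated cAMP versus the level under 200 nM CP-55940. Efficacy is relative to CP-55940, which is run twice per plate. EC50 from a four-parameter logistic fit. Each compound tested in triplicate, at least three times; mean reported.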

Cannabinoid receptor 2 [2] = biological target: T1, Cannabinoid receptor 2; assay: Agonist activity at human CB2 receptor expressed in CHO cells assessed as inhibition of forskolin-induced cAMP release; assay type: functional, cell-based; method in brief: as §1
Mus musculus [3] = assay: Antiinflammatory activity in BALB/c mouse assessed as inhibition of zymosan-induced paw edema at 30 mg/kg, po administered 60 mins before zymosan challenge measured after 3 hrs relative to control; assay type: functional; set-up: scale not given: the % may be the effect or the level left
Method in brief: (§2)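 Male Balb/c mice, 6–10 weeks old. Compound given orally in 95% PEG400/5% Tween 80 about 60 min before 0.5% zymosan in 0.9% saline, injected dorsal metatarsally into each hind paw. Paw volume measured by water plethysmometry before challenge and 3 h after. Inhibition of swelling is relative to vehicle-dosed mice, six per group.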

Cannabinoid receptor 2 [4] = biological target: T1, Cannabinoid receptor 2; assay: Displacement of [3H]CP-55940 form human CB2 receptor transfected in HEK cells; assay type: cell-based, HEK293
Method in brief: (§3)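 Compounds tested at 1×10^-5 to 1×10^-10 M. Competition with [³H]-CP55940 or [³H]-Win55212 at 4 nM final. IC50 is 50% inhibition of specific binding, from a four-parameter logistic fit.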

Cannabinoid receptor 2 [5] = biological target: T1, Cannabinoid receptor 2; assay: Displacement of [3H]Win55212 form human CB2 receptor transfected in HEK cells; assay type: cell-based, HEK293; method in brief: as §3
Cannabinoid receptor 2 [6] = biological target: T1, Cannabinoid receptor 2; assay: Displacement of [3H]CP-55940 form human CB2 receptor transfected in HEK cells at 50 nM; assay type: cell-based; conditions: HEK293
Mus musculus [7] = assay: Antiinflammatory activity in BALB/c mouse assessed as inhibition of zymosan-induced paw edema at 100 mg/kg, po administered 60 mins before zymosan challenge measured after 3 hrs relative to control; assay type: functional; set-up: scale not given: the % may be the effect or the level left; method in brief: as §2
Cannabinoid receptor 2 [8] = biological target: T1, Cannabinoid receptor 2; assay: Inverse agonist activity at human CB2 receptor expressed in CHO cells assessed as change in forskolin-induced cAMP release; assay type: functional, cell-based; conditions: filed as inverse agonist; method in brief: as §1

T1 sequence (P34972 whole entry): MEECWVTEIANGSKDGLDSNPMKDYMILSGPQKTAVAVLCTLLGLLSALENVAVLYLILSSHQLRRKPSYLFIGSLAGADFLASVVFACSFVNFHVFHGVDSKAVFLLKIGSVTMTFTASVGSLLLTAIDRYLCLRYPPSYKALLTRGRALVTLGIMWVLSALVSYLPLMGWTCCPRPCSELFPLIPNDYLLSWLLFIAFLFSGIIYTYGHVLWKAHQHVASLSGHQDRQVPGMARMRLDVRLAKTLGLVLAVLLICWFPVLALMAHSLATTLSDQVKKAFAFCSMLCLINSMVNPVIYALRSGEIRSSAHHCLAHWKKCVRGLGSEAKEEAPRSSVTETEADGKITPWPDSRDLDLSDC

Row | SMILES | Ratio EC50 (Homo sapiens) | Efficacy (Cannabinoid receptor 2 [1]) | EC50 (Cannabinoid receptor 2 [2]) | further results
1 | Clc1ccc(Nc2ccc(CN3CCO[C@@H](c4ccccc4)C3)cn2)cc1Cl | > 400 | 80% | 50 nM | –
2 | Clc1cccc(Nc2ccc(CN3CCO[C@@H](c4ccccc4)C3)cn2)c1 | > 100 | 80% | 200 nM | –
3 | Clc1cccc(Nc2ccc(CN3CCO[C@@H](c4ccccc4)C3)cn2)c1Cl | > 10 | 70% | 1600 nM | –
4 | Clc1cccc(-c2ccc(CN3CCO[C@@H](c4ccccc4)C3)cc2)c1Cl | 960 | 77% | 6 nM | Activity (Mus musculus [3]): 54%; Ki (Cannabinoid receptor 2 [4]): 312 nM; Ki (Cannabinoid receptor 2 [5]): 104 nM
5 | FC(F)(F)c1ccccc1-c1ccc(CN2CCOC(c3ccccc3)C2)cc1 (racemic) | > 60 | 50% | 330 nM | –
6 | Clc1ccccc1-c1ccc(CN2CCO[C@@H](c3ccccc3)C2)cc1 | 306 | 51% | 25 nM | –
7 | CN(Cc1ccc(-c2ccccc2C(F)(F)F)cc1)CC(O)c1ccccc1 (racemic) | 120 | 95% | 2 nM | Activity (Cannabinoid receptor 2 [6]): Active
8 | CN(C)c1ccc(Nc2ccc(CN3CCO[C@@H](c4ccccc4)C3)cn2)cc1 | – | – | > 20000 nM | –
9 | c1ccc(Oc2ccc(CN3CCO[C@@H](c4ccccc4)C3)cc2)cc1 | – | 100% | 15000 nM | –
10 | FC(F)(F)c1ccccc1-c1ccc(CN2CCCC(c3ccccc3)C2)cc1 (racemic) | 195 | 57% | 30 nM | –
11 | c1ccc(Nc2ccc(CN3CCO[C@@H](c4ccccc4)C3)cn2)cc1 | > 150 | 70% | 140 nM | –
12 | CC(C)c1ccc(Nc2ccc(CN3CCO[C@@H](c4ccccc4)C3)cn2)cc1 | – | – | > 20000 nM | –
13 | O=C(NCC1CCOCC1)c1cnc(Nc2ccc(Cl)cc2Cl)nc1C(F)(F)F [GW842166X] | > 60 | 90% | 350 nM | Ki (Cannabinoid receptor 2 [4]): > 5000 nM; Ki (Cannabinoid receptor 2 [5]): > 10000 nM
14 | Fc1ccc(Nc2ccc(CN3CCO[C@@H](c4ccccc4)C3)cn2)cc1 | – | 70% | 35 nM | –
15 | COc1ccc(Nc2ccc(CN3CCO[C@@H](c4ccccc4)C3)cn2)cc1 | > 310 | 90% | 65 nM | –
16 | N#Cc1ccccc1-c1ccc(CN2CCO[C@@H](c3ccccc3)C2)cc1 | 715 | 56% | 3 nM | –
17 | FC(F)(F)c1ccccc1-c1ccc(CN2CCO[C@@H](c3ccccc3)C2)cc1 | 250 | 50% | 40 nM | –
18 | Clc1ccc(Nc2ccc(CN3CCO[C@@H](c4ccccc4)C3)cn2)cc1 | > 670 | 80% | 30 nM | –
19 | c1ccc(Nc2ccc(CN3CCO[C@@H](c4ccccc4)C3)cc2)cc1 | > 30 | 60% | 615 nM | –
20 | Clc1ccc(Nc2ccc(CN3CCO[C@@H](c4ccccc4)C3)cn2)c(Cl)c1 | > 2000 | 100% | 10 nM | Ki (Cannabinoid receptor 2 [4]): > 10000 nM; Activity (Mus musculus [7]): 85%; Ki (Cannabinoid receptor 2 [5]): 2650 nM
21 | c1ccc(-c2ccc(Nc3ccc(CN4CCO[C@@H](c5ccccc5)C4)cn3)cc2)cc1 | – | – | > 20000 nM | –
22 | Cc1ccc(Cl)c(-c2ccc(CN3CCO[C@@H](c4ccccc4)C3)cc2)c1 | 781 | 73% | 3 nM | –
23 | FC(F)(F)c1ccccc1-c1ccc(CN2CCO[C@H](c3ccccc3)C2)cc1 | – | – | – | Activity (Cannabinoid receptor 2 [8]): Inverse agonist
24 | Cc1ccc(Nc2ccc(CN3CCO[C@@H](c4ccccc4)C3)cn2)cc1 | > 200 | 80% | 100 nM | –
25 | Clc1ccccc1Nc1ccc(CN2CCO[C@@H](c3ccccc3)C2)cn1 | 250 | 80% | 30 nM | –

— ChEMBL document CHEMBL1153325, “Morpholine containing CB2 selective agonists” (Bioorg Med Chem Lett, 2009)
